Tests used:
[1] = target: T1, CDC7/DBF4 (Cell division cycle 7-related protein kinase/Activator of S phase kinase) (Homo sapiens, UniProt O00311); assay: Inhibition of Cdc7/Dbf4 (unknown origin)-mediated phosphorylation of MCM2 by protein-A luminescent proximity homogenous assay; assay type: protein-complex assay
[2] = target: Cyclin-dependent kinase 2/cyclin E1 (Homo sapiens, UniProt P24941); assay: Inhibition of CDK2/Cyclin-E (unknown origin) using maltose binding protein as substrate by HTRF assay; assay type: protein-complex assay
[3] = target: T1, CDC7/DBF4 (Cell division cycle 7-related protein kinase/Activator of S phase kinase); assay: Inhibition of Cdc7/Dbf4 in human HCT116 cells assessed as reduction of MCM2 phosphorylation after 14 hrs; assay type: cell-based, HCT-116
Method in brief: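 HCT-116 cells were exposed to inhibitor across a 22-point dose response for 14 h. They were then immunostained for phospho-serine MCM2 using an Alexa Fluor 488 secondary, with a Hoechst nuclear counterstain. The percentage of cells with phospho-MCM2 signal above a threshold was scored by high-content imaging, and IC50 values were derived from that.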

[4] = target: CDC7/DBF4 (Cell division cycle 7-related protein kinase/Activator of S phase kinase) (Homo sapiens) (UniProt Q9UBU7+O00311); assay: Ratio of IC50 for Cdc7/Dbf4 in human HCT116 cells to IC50 for Cdc7/Dbf4 (unknown origin); assay type: cell-based; conditions: HCT-116
[5] = Intrinsic clearance in human liver microsomes at 1 uM after 30 mins by reverse phase HPLC analysis in presence of NADPH; assay type: ADME; conditions: read-out: CLH
Method in brief: (§1)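 Reactions were stopped with MeCN after 0 or 30 min. Samples were analysed by reverse-phase HPLC–tandem MS to give intrinsic clearance (µl/min/mg).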

[6] = Intrinsic clearance in rat liver microsomes at 1 uM after 30 mins by reverse phase HPLC analysis in presence of NADPH; assay type: ADME; conditions: read-out: CLH; method in brief: as §1
Homo sapiens = species: Homo sapiens; assay: Selectivity ratio of IC50 for CDK2/Cyclin-E (unknown origin) to IC50 for Cdc7/Dbf4 (unknown origin)

Chain of CDC7/DBF4 (Cell division cycle 7-related protein kinase/Activator of S phase kinase) (Homo sapiens) (O00311 whole entry, looked up): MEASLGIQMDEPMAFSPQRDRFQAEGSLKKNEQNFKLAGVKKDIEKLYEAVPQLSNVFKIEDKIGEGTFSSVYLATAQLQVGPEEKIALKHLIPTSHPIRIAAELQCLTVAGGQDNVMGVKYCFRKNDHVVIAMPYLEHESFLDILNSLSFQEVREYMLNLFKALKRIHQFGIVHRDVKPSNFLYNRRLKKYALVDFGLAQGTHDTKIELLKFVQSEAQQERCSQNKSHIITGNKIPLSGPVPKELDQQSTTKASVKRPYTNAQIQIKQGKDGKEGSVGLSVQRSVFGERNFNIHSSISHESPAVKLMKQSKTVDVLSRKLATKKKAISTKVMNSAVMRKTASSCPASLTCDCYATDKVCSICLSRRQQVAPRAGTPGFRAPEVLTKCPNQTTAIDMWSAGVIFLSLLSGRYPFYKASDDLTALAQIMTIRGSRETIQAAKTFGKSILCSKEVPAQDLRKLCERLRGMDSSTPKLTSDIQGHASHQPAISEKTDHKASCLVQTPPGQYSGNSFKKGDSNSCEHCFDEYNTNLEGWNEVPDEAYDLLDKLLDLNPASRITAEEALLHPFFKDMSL
Chain of CDC7/DBF4 (Cell division cycle 7-related protein kinase/Activator of S phase kinase) (Homo sapiens) (Q9UBU7 whole entry, looked up): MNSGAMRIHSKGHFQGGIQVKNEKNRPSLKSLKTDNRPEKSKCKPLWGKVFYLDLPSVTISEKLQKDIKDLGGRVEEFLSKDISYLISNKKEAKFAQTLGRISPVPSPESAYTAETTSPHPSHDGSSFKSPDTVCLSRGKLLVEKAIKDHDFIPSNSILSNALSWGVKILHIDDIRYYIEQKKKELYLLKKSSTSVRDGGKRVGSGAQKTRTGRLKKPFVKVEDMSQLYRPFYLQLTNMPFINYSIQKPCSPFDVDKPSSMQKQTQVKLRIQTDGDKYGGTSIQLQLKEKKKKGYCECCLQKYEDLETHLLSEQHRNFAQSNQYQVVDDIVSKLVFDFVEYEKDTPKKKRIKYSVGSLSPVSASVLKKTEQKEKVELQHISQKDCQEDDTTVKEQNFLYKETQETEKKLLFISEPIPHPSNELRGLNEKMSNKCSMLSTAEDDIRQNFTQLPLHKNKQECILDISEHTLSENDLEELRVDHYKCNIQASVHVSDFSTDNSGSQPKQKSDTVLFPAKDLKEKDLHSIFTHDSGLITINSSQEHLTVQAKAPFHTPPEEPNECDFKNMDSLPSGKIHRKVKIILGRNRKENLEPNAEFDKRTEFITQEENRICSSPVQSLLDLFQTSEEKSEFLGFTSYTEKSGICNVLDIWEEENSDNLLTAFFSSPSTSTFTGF
T1 sequence (Q9UBU7 whole entry): as the sequence (Q9UBU7 whole entry, looked up) above
T1 sequence (O00311 whole entry): as the sequence (O00311 whole entry, looked up) above

SMILES | IC50 [1] | IC50 [2] | IC50 [3] | Ratio IC50 [4] | microsomal CLint at 1 µM [5] | microsomal CLint at 1 µM [6] | Ratio IC50 (Homo sapiens)
CCOC(=O)c1sc(-c2ccncc2)nc1OC | 17.2 µM | > 125 µM |  |  |  |  | 
CCOC(=O)c1sc(-c2ccccc2)nc1O | 46.7 µM | > 125 µM |  |  |  |  | 
O=C(NCc1ccccc1)c1sc(-c2ccncc2)nc1O | 11.6 µM | 52.1 µM |  |  |  |  | 
CCOC(=O)c1sc(-c2cccnc2)nc1O | 32 µM | > 125 µM |  |  |  |  | 
CCOC(=O)c1sc(-c2ccncc2)nc1Nc1ccccc1 | > 125 µM | > 125 µM |  |  |  |  | 
CCOC(=O)c1sc(-c2ccncc2)nc1C | 25.1 µM | > 125 µM |  |  |  |  | 
CCOC(=O)c1sc(-c2ccncc2)nc1-c1cccnc1 | 8.29 µM | > 125 µM |  |  |  |  | 
CCOC(=O)c1sc(-c2ccsc2)nc1O | 29.6 µM | > 125 µM |  |  |  |  | 
CCOC(=O)c1sc(-c2ccc(OC)cc2)nc1O | > 125 µM | > 125 µM |  |  |  |  | 
CCOC(=O)c1sc(C(C)(C)C)nc1O | > 125 µM | > 125 µM |  |  |  |  | 
CCOC(=O)c1sc(-c2cc(N)ncn2)nc1-c1ccccc1 | > 125 µM | > 125 µM |  |  |  |  | 
O=C(O)c1sc(-c2ccncc2)nc1O | 6.13 µM | > 125 µM |  |  |  |  | 
N#Cc1sc(-c2ccncc2)nc1-c1ccccc1 | 10.3 µM | > 125 µM |  |  |  |  | 
CCOC(=O)c1sc(-c2ccccn2)nc1O | > 125 µM | > 125 µM |  |  |  |  | 
CCOC(=O)c1sc(-c2ccncc2)nc1NC | 7.35 µM | > 125 µM |  |  |  |  | 
CCOC(=O)c1sc(-c2ccncc2)nc1-c1ccc2ccccc2c1 | > 125 µM | > 125 µM |  |  |  |  | 
CNC(=O)c1sc(-c2ccncc2)nc1O | 8.98 µM | > 125 µM |  |  |  |  | 
CCOC(=O)c1sc(-c2cnccn2)nc1O | 26.5 µM | > 125 µM |  |  |  |  | 
c1ccc(-c2nc(-c3ccncc3)sc2-c2nnco2)cc1 | 3.87 µM | > 125 µM |  |  |  |  | 
CCOC(=O)c1sc(-c2ccnc(N)c2)nc1-c1ccccc1 | 19.9 µM | > 125 µM |  |  |  |  | 
CCOC(=O)c1sc(-c2ccncc2)nc1N | 4.2 µM | > 125 µM |  |  |  |  | 
CCOC(=O)c1sc(-c2ccncc2)nc1-c1ccccc1 | 20.5 µM | > 125 µM |  |  |  |  | 
CCOC(=O)c1cnc(-c2ccncc2)s1 | 24 µM | > 125 µM |  |  |  |  | 
CCOC(=O)c1sc(-c2ccncc2)nc1NCc1ccccc1 | 38.3 µM | > 125 µM |  |  |  |  | 
CCOC(=O)c1sc(-c2ccnc(CC)c2)nc1O | 7.5 µM | > 125 µM |  |  |  |  | 
CN(C)C(=O)c1sc(-c2ccncc2)nc1O | 24.4 µM | > 125 µM |  |  |  |  | 

Molecules with a lower IC50 [1], results first:

IC50 [1] | IC50 [2] | IC50 [3] | Ratio IC50 [4] | microsomal CLint at 1 µM [5] | microsomal CLint at 1 µM [6] | Ratio IC50 (Homo sapiens) | SMILES
1.02 µM | > 125 µM |  |  |  |  |  | CCOC(=O)c1sc(-c2ccncc2)nc1-c1ccc(F)cc1Cl
0.172 µM | > 125 µM |  |  |  |  |  | O=C(O)c1sc(-c2ccncc2)nc1-c1ccccc1
0.0143 µM | 0.7 µM | 11.5 µM | > 100 |  |  |  | NC(=O)c1sc(-c2ccncc2)nc1-c1ccc(Cl)cc1Cl
3.22 µM | > 125 µM |  |  |  |  |  | CCOC(=O)c1sc(-c2ccncc2)nc1-c1ccccc1O
0.115 µM | > 125 µM | > 50 µM |  |  |  |  | NC(=O)c1sc(-c2ccncc2)nc1O
0.0328 µM | 34.8 µM | 3.62 µM |  | < 14 µL/min/mg | 28 µL/min/mg |  | NC(=O)c1sc(-c2ccnc(N)n2)nc1-c1cc(F)ccc1F
0.101 µM | 34.2 µM | 23.6 µM | > 100 |  |  |  | NC(=O)c1sc(-c2ccncc2)nc1-c1ccccc1
1.69 µM | > 125 µM |  |  |  |  |  | O=C(NO)c1sc(-c2ccncc2)nc1-c1ccccc1
0.0955 µM | 5.71 µM | 9.93 µM | > 100 |  |  |  | COc1nc(-c2ccncc2)sc1C(N)=O
0.973 µM | > 125 µM |  |  |  |  |  | CCOC(=O)c1sc(-c2ccncc2)nc1-c1ccc(Cl)cc1Cl
0.669 µM | > 125 µM |  |  |  |  |  | CCOC(=O)c1sc(-c2ccncc2)nc1N(C)C
0.452 µM | > 125 µM |  |  |  |  |  | c1ccc(-c2nc(-c3ccncc3)sc2-c2nn[nH]n2)cc1
0.00604 µM | 7.03 µM | 1.4 µM |  | < 14 µL/min/mg | 140 µL/min/mg |  | Cc1ccc(-c2nc(-c3ccnc(N)n3)sc2C(N)=O)c(Cl)c1
0.104 µM | 1.2 µM |  |  |  |  | 11 | O=C1Nc2ccccc2Nc2nc(-c3ccncc3)sc21
0.0623 µM | > 125 µM | 8.5 µM |  | 67 µL/min/mg | 69 µL/min/mg |  | NC(=O)c1sc(-c2ccnc(N)n2)nc1-c1cc(Cl)cc(Cl)c1
0.0205 µM | 18.2 µM | 1.87 µM |  | 23 µL/min/mg | 26 µL/min/mg |  | CN(C)c1nc(-c2ccnc(N)n2)sc1C(N)=O
0.472 µM | > 125 µM |  |  |  |  |  | NNC(=O)c1sc(-c2ccncc2)nc1-c1ccccc1
0.0178 µM | > 125 µM | 1.07 µM |  | < 14 µL/min/mg | < 14 µL/min/mg |  | NC(=O)c1sc(-c2ccnc(N)n2)nc1-c1ccccc1F
0.855 µM | > 125 µM |  |  |  |  |  | CCOC(=O)c1sc(-c2ccncc2)nc1-c1ccc(OC)cc1Cl
0.0415 µM | > 125 µM |  |  |  |  |  | CCOC(=O)c1sc(-c2ccnc(N)n2)nc1O
0.0184 µM | 34.9 µM | 2.04 µM |  | < 14 µL/min/mg | < 14 µL/min/mg |  | NC(=O)c1sc(-c2ccnc(N)n2)nc1-c1ccccc1C(F)(F)F
0.451 µM | > 125 µM |  |  |  |  |  | CCOC(=O)c1sc(-c2ccncc2)nc1-c1cccc(Cl)c1Cl
0.529 µM | > 125 µM |  |  |  |  |  | CCOC(=O)c1sc(-c2ccncc2)nc1-c1ccccc1Cl

From ChEMBL document CHEMBL3259739, “Synthesis and structure-activity relationship of trisubstituted thiazoles as Cdc7 kinase inhibitors” (Eur J Med Chem, 2014)
